In ChEMBL document CHEMBL1156387, “Novel esters of glaucarubolone as inducers of terminal differentiation of promyelocytic HL-60 cells and inhibitors of 7,12-dimethylbenz[a]anthracene-induced preneoplastic lesion formation in mouse mammary organ culture” (J Nat Prod, 2001):

Columns and labels:
[1] = Inhibition of DMBA-induced preneoplastic lesion formation in a BALB/c mouse mammary organ culture at 2 uM pretreated for 10 days before DMBA-challenge measured after 14 days; format: functional; conditions: Mammary gland
Procedure, shortened: (§1)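 Female BALB/c mice, 4 weeks old, primed 9 days with estradiol 1 μg plus progesterone 1 mg. Thoracic glands were cultured 10 days with insulin, prolactin, aldosterone and hydrocortisone plus test agent at 2 μM. DMBA 2 μg/mL was given for 24 h on day 3. Regression followed for 14 days in insulin alone. Glands were formalin-fixed and alum carmine-stained. Lesion incidence gave % inhibition versus DMBA control. Toxicity was scored as duct dilation or amorphous disintegration.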

HL-60 [2] = assay: Selectivity index, ratio of cytotoxic IC50 to antiproliferative IC50 for human HL60 cells; format: functional
Procedure, shortened: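 Index = cytotoxic IC50 (trypan blue, 4-day HL-60 exposure) divided by antiproliferative IC50 ([3H]thymidine incorporation), each from dose–response with at least five points.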

[3] = Toxicity in BALB/c mouse mammary organ culture assessed as morphological changes in mammary gland at 2 uM after 10 days; format: tissue-based; conditions: ex_vivo, 240 h; procedure, shortened: as §1
HL-60 [4] = assay: Antiproliferative activity against human HL60 cells assessed as inhibition of [3H]thymidine incorporation after 4 days by liquid scintillation counter; format: functional, cell-based
Procedure, shortened: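 HL-60 cells in log phase diluted to 10^5 cells/mL, preincubated 18 h, then exposed to samples in DMSO (final 0.1% v/v; DMSO-only controls) for 4 days. Cells then pulsed with [3H]thymidine (0.5 μCi/mL, 65 Ci/mmol) for 18 h at 37 °C, 5% CO2, harvested onto glass fiber filters, scintillation counted; incorporation per 10^6 cells as % of DMSO control. IC50 from 5–7 concentrations in duplicate.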

HL-60 [5] = assay: Induction of cell differentiation in human HL60 cells assessed as superoxide anion production after 4 days by NBT reduction assay; format: functional, cell-based; conditions: HL-60, 96 h
Procedure, shortened: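 Cells diluted to 10^5/mL and recovered overnight were exposed 4 days to samples (0.1% v/v DMSO final). Cell suspension (10^6 cells) was mixed 1:1 with NBT 2 mg/mL plus TPA 1 μg/mL in PBS and held 1 h at 37 °C. Formazan-positive cells were counted microscopically among >200 cells. EC50 from 5–7 concentrations in duplicate; 1α,25-dihydroxyvitamin D3 served as reference.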

HL-60 [6] = assay: Cytotoxicity against human HL60 cells assessed as loss of membrane integrity after 4 days by trypan blue exclusion assay; format: functional, cell-based; conditions: HL-60, 96 h
Procedure, shortened: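 After 18 h recovery at 10^5 cells/mL, HL-60 cells were treated 4 days with samples (final DMSO 0.1% v/v). Cells were mixed 1:4 with trypan blue (0.2% w/v in PBS), held at least 5 min at room temperature and counted by hemocytometer. Viability was taken from duplicate samples; IC50 from 5–7 concentrations in duplicate.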

| Structure (SMILES) | EC50 (HL-60 [5]) | inhibition at 2 µM [1] | Ratio IC50 (HL-60 [2]) | Activity [3] | IC50 (HL-60 [4]) | IC50 (HL-60 [6]) |
| --- | --- | --- | --- | --- | --- | --- |
| CCC(CC)(CO)C(=O)O[C@H]1C(=O)O[C@@H]2C[C@H]3C(C)=CC(=O)[C@@H](O)[C@]3(C)[C@H]3[C@]4(O)OC[C@]32[C@@H]1[C@@H](C)[C@H]4O | 500 nM | 70% | 6.5 | Non-toxic | 150 nM | 950 nM |
| CC1=CC(=O)[C@@H](O)[C@]2(C)[C@H]3C4(O)OC[C@@]35[C@@H](C[C@@H]12)OC(=O)C[C@H]5[C@@H](C)[C@H]4O (single isomer, unassigned) [CHAPARRINONE] | 2400 nM | 25% | 4.3 | Non-toxic | 1200 nM | 5000 nM |
| COC(=O)[C@@]12OC[C@]34[C@H]([C@@H](O)[C@@H]1O)[C@@]1(C)CC(=O)C(O)=C(C)[C@@H]1C[C@H]3OC(=O)[C@H](OC(=O)/C=C(\C)C(C)C)[C@@H]24 [BRUCEANTIN] | 20 nM | 70% | 1 | Non-toxic | 40 nM | 40 nM |
| CC1=CC(=O)[C@@H](O)[C@@]2(C)[C@H]1CC[C@@]13CO[C@]4(C)[C@@H]1C(=O)O[C@H]4[C@H](O)[C@@H]32 [SAMADERIN B] | 1000 nM | 0% | >6 | Non-toxic | 400 nM | > 2000 nM |

Continued, in another order:

| EC50 (HL-60 [5]) | Structure (SMILES) | inhibition at 2 µM [1] | Ratio IC50 (HL-60 [2]) | Activity [3] | IC50 (HL-60 [4]) | IC50 (HL-60 [6]) |
| --- | --- | --- | --- | --- | --- | --- |
| 19 nM | CC[C@](O)(CC(=O)O[C@H]1C(=O)O[C@@H]2C[C@H]3C(C)=CC(=O)[C@@H](O)[C@]3(C)[C@H]3[C@]4(O)OC[C@]32[C@@H]1[C@@H](C)[C@H]4O)C(C)C | 44% | 1.5 | Non-toxic | 9 nM | 13 nM |
| 140 nM | CC1=CC(=O)[C@@H](O)[C@]2(C)[C@H]3[C@]4(O)OC[C@]35[C@H]([C@@H](C)[C@H]4O)[C@@H](OC(=O)CC3(O)CCC3)C(=O)O[C@@H]5C[C@@H]12 | 33% | 1.1 | Non-toxic | 260 nM | 280 nM |
| 55 nM | CC1=CC(=O)[C@@H](O)[C@]2(C)[C@H]3[C@]4(O)OC[C@]35[C@H]([C@@H](C)[C@H]4O)[C@@H](OC(=O)CC(C(C)C)C(C)C)C(=O)O[C@@H]5C[C@@H]12 | 40% | 2 | Non-toxic | 75 nM | 150 nM |
